Source: the array DNA melting data of Ke et al. (doi:10.1101/2024.01.08.574731)

Experiments:
[1] = folding enthalpy; higher = less favourable; fluorescence melt of hairpins on a sequencing array, two-state fit; settings: sodium 0.088 M
In short: (§1)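 Melting temperature and folding enthalpy were derived from bootstrapped two-state fits. The fitted temperatures were raised by 9.35 °C to agree with UV melts, and four replicates were combined by inverse variance. The underlying data were Cy3 fluorescence images of library hairpins, with annealed Cy3 and quencher oligos, on a sequenced MiSeq flow cell in 50 mM Na-HEPES pH 8.0, 25 mM NaCl, taken in 2.5 °C steps up to 60 °C, normalised to pre-quench Cy3 and to control constructs.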

[2] = melting temperature; fluorescence melt of hairpins on a sequencing array, two-state fit, raised by 9.35 °C to match UV melts; settings: sodium 0.088 M
In short: as §1

Sequence | folding enthalpy [1] [kcal/mol] | Tm [2] [°C]
GCAGTAGGAAACTACCGC ((.((((....)))).)) | -22.5 | 41
GCAGTAGGAAACTACTAC (.(((((....))))).) | -17.2 | 32.2
GCAGTCGAAAGACAATGC ((((((....)))..))) | -20.1 | 44.4
GCAGTCGAAAGACAGTGC ((((((....)))..))) | -18.4 | 45.1
GCAGTCGAAAGACGATGC ((((((....)))..))) | -18 | 46.5
GCAGTCGAAAGACTGTGC ((((((....)))..))) | -18.3 | 55.3
GCAGTGAAAACTGC (((((....))))) | -28.1 | 61.2
GCAGTGCGAAAGCAGGGC ((..(((....)))..)) | -21.6 | 58.4
GCAGTGCGAAAGCATAGC ((..(((....)))..)) | -15.8 | 55.4
GCAGTGCGAAAGCCATGC (((..((....))..))) | -16.4 | 51.1
GCAGTGCGAAAGCGGTGC (((..((....))..))) | -39.5 | 63.9
GCAGTGGGAAACCACCGC ((.((((....)))).)) | -23.4 | 48.8
GCAGTGGGAAACCGCTGC ((((.((....)).)))) | -49.4 | 62.1
GCAGTTGGAAACAACTGC (((((((....))))))) | -63.5 | 62.5
GCAGTTGGAAACAGCTGC ((((.((....)).)))) | -31.9 | 54.5
GCAGTTGGAAACGACTGC (((((.(....).))))) | -39.5 | 55.3
GCATAACGAAAGTTGTGC (((.(((....))).))) | -54.7 | 54.7
GCATAACGAAAGTTTGC (((.(((....)))))) | -25.8 | 46
GCATAACGAAAGTTTTGC (((.(((....))).))) | -30.7 | 48.8
GCATAAGAAATTATGC ((((((....)))))) | -28.6 | 46.3
GCATACCGAAAGGTTTGC (((.(((....))).))) | -42.2 | 54.4
GCATACGAAAGTAAATGC ((((((....)))..))) | -30 | 42.6
GCATACGAAAGTAAGTGC ((((((....)))..))) | -21.4 | 34.5

Sequence | folding enthalpy [1] [kcal/mol] | Tm [2] [°C]
GCATACGAAAGTATTTGC ((((((....)))..))) | -17.1 | 32.9
GCATAGACGAAAGTCTGC (((..(((....)))))) | -15.5 | 46.3
GCATAGCGAAAGCAACGC ((.(.((....)).).)) | -12 | 35.6
GCATAGCGAAAGCATTGC (((..((....))..))) | -18.4 | 50.7
GCATAGCGAAAGCCCTGC (((..((....))..))) | -7.04 | 29.5
GCATAGCGAAAGCGACGC ((.(.((....)).).)) | -34.1 | 63.7
GCATAGCGAAAGCGGTGC (((..((....))..))) | -32.6 | 63.6
GCATAGCGAAAGCTACGC ((.((((....)))).)) | -20.3 | 52.9
GCATAGGCGAAAGCCTGC (((..(((....)))))) | -13.5 | 49
GCATATACGAAAGTATGC (((..(((....)))))) | -22.3 | 41.5
GCATATGGAAACATGTGC (((.(((....))).))) | -36.6 | 49
GCATCACGAAAGTGTTGC (((.(((....))).))) | -44 | 55
GCATCAGAAATGATGC ((((((....)))))) | -38.7 | 57.9
GCATCCACGAAAGTGTGC (((..(((....)))))) | -14.3 | 37.6
GCATCCGAAAGGAACTGC ((((((....)))..))) | -17.1 | 33.5
GCATCCGAAAGGAATGC ((((((....))).))) | -32.3 | 55.4
GCATCCGAAAGGATTGC ((((((....))).))) | -16.6 | 53.8
GCATCCGAAAGGATTTGC ((((((....)))..))) | -18.5 | 43.9
GCATCCGGAAACAGATGC (((((.(....).))))) | -36.8 | 45
GCATCCGGAAACGAATGC ((((.((....)).)))) | -44.1 | 45.5
GCATCGCGAAAGCAATGC ((((.((....)).)))) | -24.6 | 60.2
GCATCGCGAAAGCAGTGC (((..((....))..))) | -18 | 52.3
GCATCGCGAAAGCGCTGC (((.(((....))).))) | -42 | 56

Sequence | folding enthalpy [1] [kcal/mol] | Tm [2] [°C]
GCATCGCGAAAGCGTAGC ((..(((....)))..)) | -17.1 | 48.5
GCATCGCGAAAGCTAAGC ((.(.((....)).).)) | -6.7 | 30.7
GCATCGCGAAAGCTGTGC (((..((....))..))) | -21.1 | 45.8
GCATCGGAAACGATGC ((((((....)))))) | -35.8 | 68.6
GCATCTCGAAAGAGCTGC (((.(((....))).))) | -30.9 | 48.2
GCATCTCGAAAGAGTTGC (((.(((....))).))) | -33.9 | 50.6
GCATCTTCGAAAGAATGC (((..(((....)))))) | -23.2 | 33.4
GCATGACGAAAGTCTTGC (((.(((....))).))) | -38.3 | 57.5
GCATGAGGAAACTCATGC (((((((....))))))) | -40.3 | 65.3
GCATGCCGAAAGGCTTGC (((.(((....))).))) | -26.9 | 66.2
GCATGCGAAAGCAAGTGC ((((((....)))..))) | -17.8 | 46.8
GCATGCGAAAGCAATGC ((((((....))).))) | -31 | 64.2
GCATGCGAAAGCACCTGC ((((((....)))..))) | -10.9 | 33
GCATGCGAAAGCAGCTGC ((((((....)))..))) | -17.9 | 54
GCATGCGAAAGCATGTGC ((((((....)))..))) | -15.5 | 64
GCATGCGGAAACGCGTGC (((.(((....))).))) | -45.2 | 67.6
GCATGGCGAAAGCAAAGC ((.(.((....)).).)) | -10.9 | 31.8
GCATGGCGAAAGCAACGC ((.(.((....)).).)) | -10.8 | 30.7
GCATGGCGAAAGCACTGC (((..((....))..))) | -20.6 | 46.3
GCATGGCGAAAGCGCTGC (((..((....))..))) | -18.6 | 51.6
GCATGGCGAAAGCTATGC ((((.((....)).)))) | -37.9 | 66.6
GCATGGGGAAACTCATGC (((((.(....).))))) | -40.3 | 51.9
GCATGTCCGAAAGGATGC (((..(((....)))))) | -16.4 | 40.2

Sequence | folding enthalpy [1] [kcal/mol] | Tm [2] [°C]
GCATGTCGAAAGACTTGC (((.(((....))).))) | -43.8 | 54.6
GCATGTGAAAACATGC ((((((....)))))) | -38.3 | 64
GCATGTGGAAACATATGC ((((.((....)).)))) | -30.9 | 49.5
GCATTAGGAAACCAATGC (((((.(....).))))) | -29.6 | 39.6
GCATTAGGAAACTGATGC ((((.((....)).)))) | -36.7 | 45.4
GCATTCGAAAGAATGTGC ((((((....)))..))) | -36.8 | 50.6
GCATTGCGAAAGCACAGC ((..(((....)))..)) | -15.2 | 35.4
GCATTGCGAAAGCACGGC ((..(((....)))..)) | -16.6 | 40
GCATTGCGAAAGCACTGC (((.(((....))).))) | -45.1 | 52.2
GCATTGCGAAAGCCAGGC ((.(.((....)).).)) | -17.6 | 38.5
GCATTGCGAAAGCCCTGC (((..((....))..))) | -14.6 | 34.5
GCATTGCGAAAGCCGTGC (((..((....))..))) | -22 | 41.2
GCATTGCGAAAGCGATGC ((((.((....)).)))) | -38 | 67.5
GCATTGGGAAACCAATGC (((((((....))))))) | -44.9 | 65.8
GCATTGGGAAACTGATGC ((((..(....)..)))) | -30 | 38.8
GCATTTCGAAAGAATGC (((.(((....)))))) | -30.5 | 45.5
GCATTTGCGAAAGCATGC (((..(((....)))))) | -17.9 | 44.9
GCCAAAGCGAAAGCTGGC (((..(((....)))))) | -26.1 | 59.7
GCCAAAGGAAACTTCGGC (((.(((....))).))) | -24 | 39.6
GCCAACCGAAAGGTAGGC (((.(((....))).))) | -39.1 | 60.4
GCCAACGAAAGTTCAGGC ((((((....)))..))) | -28.2 | 40.7
GCCAACGAAAGTTCGGC ((((((....))).))) | -26.3 | 51.2
